{"source": "ChEMBL document CHEMBL1944507", "about": "“Structure-activity relationships for amide-, carbamate-, and urea-linked analogues of the tuberculosis drug (6S)-2-nitro-6-{[4-(trifluoromethoxy)benzyl]oxy}-6,7-dihydro-5H-imidazo[2,1-b][1,3]oxazine (PA-824)” (J Med Chem, 2012)", "key": {"[1]": {"tested_on": "Mycobacterium tuberculosis", "test": "Antimicrobial activity against Mycobacterium tuberculosis H37Rv ATCC 27294 harboring pFCA-lux AB gene measured under aerobic condition after 8 days by luminescence analysis", "assay_type": "functional", "conditions": "H37Rv ATCC 27294, 192 h", "outline": "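MABA: replicating M. tb H37Rv exposed to compound aerobically for 8 days. […] Mean of at least two independent determinations ± SD.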"}, "[2]": {"tested_on": "Mycobacterium tuberculosis", "test": "Antimicrobial activity against Mycobacterium tuberculosis H37Rv ATCC 27294 harboring pFCA-lux AB gene measured under anaerobic condition after 11 days by luminescence analysis", "assay_type": "functional", "conditions": "H37Rv ATCC 27294, 264 h", "outline": "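LORA: luminescence-based low-oxygen-recovery assay on nonreplicating M. tb, 11-day anaerobic exposure. MIC is the mean of at least two independent determinations ± SD.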"}}}
{"smiles": "O=C(NCc1ccc(-c2ccc(C(F)(F)F)nc2)cc1)O[C@@H]1COc2nc([N+](=O)[O-])cn2C1", "values": [{"measurement": "MIC", "setting": "[1]", "result": 0.69, "unit": "µM"}, {"measurement": "MIC", "setting": "[2]", "result": 11, "unit": "µM"}]}
{"smiles": "O=C(O[C@@H]1COc2nc([N+](=O)[O-])cn2C1)N1CCN(c2ccc(OC(F)(F)F)cc2)CC1", "values": [{"measurement": "MIC", "setting": "[1]", "result": 0.033, "unit": "µM"}, {"measurement": "MIC", "setting": "[2]", "result": 1.1, "unit": "µM"}]}
{"smiles": "O=C(Nc1cccc(-c2ccc(F)cc2)c1)O[C@@H]1COc2nc([N+](=O)[O-])cn2C1", "values": [{"measurement": "MIC", "setting": "[1]", "result": 0.027, "unit": "µM"}, {"measurement": "MIC", "setting": "[2]", "result": 1.5, "unit": "µM"}]}
{"smiles": "O=C(NCc1ccc(-c2ccc(OC(F)(F)F)cc2)cc1)N[C@@H]1COc2nc([N+](=O)[O-])cn2C1", "values": [{"measurement": "MIC", "setting": "[1]", "result": 1, "unit": "µM"}, {"measurement": "MIC", "setting": "[2]", "result": 32, "unit": "µM"}]}
{"smiles": "CN(C(=O)c1ccc(OC(F)(F)F)cc1)[C@@H]1COc2nc([N+](=O)[O-])cn2C1", "values": [{"measurement": "MIC", "setting": "[1]", "result": 22, "unit": "µM"}, {"measurement": "MIC", "setting": "[2]", "result": "> 64", "unit": "µM"}]}
{"smiles": "CN([C@@H]1COc2nc([N+](=O)[O-])cn2C1)S(=O)(=O)c1ccccc1OC(F)(F)F", "values": [{"measurement": "MIC", "setting": "[1]", "result": 20, "unit": "µM"}, {"measurement": "MIC", "setting": "[2]", "result": 45, "unit": "µM"}]}
{"smiles": "O=C(N[C@@H]1COc2nc([N+](=O)[O-])cn2C1)OCc1ccc(-c2ccc(F)nc2)cc1", "values": [{"measurement": "MIC", "setting": "[1]", "result": 0.34, "unit": "µM"}, {"measurement": "MIC", "setting": "[2]", "result": 4.3, "unit": "µM"}]}
{"smiles": "O=C(Nc1cccc(-c2ccc(C(F)(F)F)cc2)c1)O[C@@H]1COc2nc([N+](=O)[O-])cn2C1", "values": [{"measurement": "MIC", "setting": "[1]", "result": 0.04, "unit": "µM"}, {"measurement": "MIC", "setting": "[2]", "result": 1, "unit": "µM"}]}
{"smiles": "CN([C@@H]1COc2nc([N+](=O)[O-])cn2C1)S(=O)(=O)c1cccc(OC(F)(F)F)c1", "values": [{"measurement": "MIC", "setting": "[1]", "result": 12, "unit": "µM"}, {"measurement": "MIC", "setting": "[2]", "result": 64, "unit": "µM"}]}
{"smiles": "O=C(Nc1cccc(-c2ccc(C(F)(F)F)cc2)c1)N[C@@H]1COc2nc([N+](=O)[O-])cn2C1", "values": [{"measurement": "MIC", "setting": "[1]", "result": 0.035, "unit": "µM"}, {"measurement": "MIC", "setting": "[2]", "result": 3.6, "unit": "µM"}]}
{"smiles": "O=C(N[C@@H]1COc2nc([N+](=O)[O-])cn2C1)c1ccccc1OC(F)(F)F", "values": [{"measurement": "MIC", "setting": "[1]", "result": 27, "unit": "µM"}, {"measurement": "MIC", "setting": "[2]", "result": "> 64", "unit": "µM"}]}
{"smiles": "O=C(NCc1ccc(-c2ccc(OC(F)(F)F)cc2)cc1)O[C@@H]1COc2nc([N+](=O)[O-])cn2C1", "values": [{"measurement": "MIC", "setting": "[1]", "result": 0.52, "unit": "µM"}, {"measurement": "MIC", "setting": "[2]", "result": 2.4, "unit": "µM"}]}
{"smiles": "O=C(NCc1ccc(-c2ccc(C(F)(F)F)nc2)cc1)N[C@@H]1COc2nc([N+](=O)[O-])cn2C1", "values": [{"measurement": "MIC", "setting": "[1]", "result": 0.4, "unit": "µM"}, {"measurement": "MIC", "setting": "[2]", "result": "> 32", "unit": "µM"}]}
{"smiles": "O=C(COc1ccc(-c2ccc(F)nc2)cc1)N[C@@H]1COc2nc([N+](=O)[O-])cn2C1", "values": [{"measurement": "MIC", "setting": "[1]", "result": 0.69, "unit": "µM"}, {"measurement": "MIC", "setting": "[2]", "result": 31, "unit": "µM"}]}
{"smiles": "O=C(Nc1ccc(-c2ccc(OC(F)(F)F)cc2)cc1)N[C@@H]1COc2nc([N+](=O)[O-])cn2C1", "values": [{"measurement": "MIC", "setting": "[1]", "result": 0.06, "unit": "µM"}, {"measurement": "MIC", "setting": "[2]", "result": 18, "unit": "µM"}]}
{"smiles": "O=C(Nc1cccc(-c2ccc(C(F)(F)F)nc2)c1)O[C@@H]1COc2nc([N+](=O)[O-])cn2C1", "values": [{"measurement": "MIC", "setting": "[1]", "result": 0.11, "unit": "µM"}, {"measurement": "MIC", "setting": "[2]", "result": 2.9, "unit": "µM"}]}
{"smiles": "O=C(Cc1ccc(-c2ccc(C(F)(F)F)nc2)cc1)N[C@@H]1COc2nc([N+](=O)[O-])cn2C1", "values": [{"measurement": "MIC", "setting": "[1]", "result": 0.46, "unit": "µM"}, {"measurement": "MIC", "setting": "[2]", "result": "> 32", "unit": "µM"}]}
{"smiles": "O=C(Nc1cccc(-c2ccc(OC(F)(F)F)cc2)c1)O[C@@H]1COc2nc([N+](=O)[O-])cn2C1", "values": [{"measurement": "MIC", "setting": "[1]", "result": 0.06, "unit": "µM"}, {"measurement": "MIC", "setting": "[2]", "result": 0.85, "unit": "µM"}]}
{"smiles": "CN(Cc1ccc(OC(F)(F)F)cc1)C1CCN(C(=O)O[C@@H]2COc3nc([N+](=O)[O-])cn3C2)CC1", "values": [{"measurement": "MIC", "setting": "[1]", "result": 0.18, "unit": "µM"}, {"measurement": "MIC", "setting": "[2]", "result": 26, "unit": "µM"}]}
{"smiles": "O=C(Nc1ccc(-c2ccnc(C(F)(F)F)c2)cc1)O[C@@H]1COc2nc([N+](=O)[O-])cn2C1", "values": [{"measurement": "MIC", "setting": "[1]", "result": 0.75, "unit": "µM"}, {"measurement": "MIC", "setting": "[2]", "result": 6.2, "unit": "µM"}]}
{"smiles": "O=C(CO[C@@H]1COc2nc([N+](=O)[O-])cn2C1)Nc1ccc(OC(F)(F)F)cc1", "values": [{"measurement": "MIC", "setting": "[1]", "result": 0.24, "unit": "µM"}, {"measurement": "MIC", "setting": "[2]", "result": 7.8, "unit": "µM"}]}
{"smiles": "CN([C@@H]1COc2nc([N+](=O)[O-])cn2C1)S(=O)(=O)c1ccc(OC(F)(F)F)cc1", "values": [{"measurement": "MIC", "setting": "[1]", "result": 0.53, "unit": "µM"}, {"measurement": "MIC", "setting": "[2]", "result": 22, "unit": "µM"}]}
{"smiles": "O=C(Cc1ccc(-c2ccc(C(F)(F)F)cc2)cc1)N[C@@H]1COc2nc([N+](=O)[O-])cn2C1", "values": [{"measurement": "MIC", "setting": "[1]", "result": 0.44, "unit": "µM"}, {"measurement": "MIC", "setting": "[2]", "result": 23, "unit": "µM"}]}
{"smiles": "O=C(Nc1cccc(-c2ccc(OC(F)(F)F)cc2)c1)N[C@@H]1COc2nc([N+](=O)[O-])cn2C1", "values": [{"measurement": "MIC", "setting": "[1]", "result": 0.25, "unit": "µM"}, {"measurement": "MIC", "setting": "[2]", "result": 5.8, "unit": "µM"}]}
{"smiles": "CN(C(=O)N(C)[C@@H]1COc2nc([N+](=O)[O-])cn2C1)c1ccc(OC(F)(F)F)cc1", "values": [{"measurement": "MIC", "setting": "[1]", "result": 12, "unit": "µM"}, {"measurement": "MIC", "setting": "[2]", "result": "> 64", "unit": "µM"}]}
{"smiles": "O=C(Nc1ccc(-c2ccc(C(F)(F)F)cc2)cc1)N[C@@H]1COc2nc([N+](=O)[O-])cn2C1", "values": [{"measurement": "MIC", "setting": "[1]", "result": 0.19, "unit": "µM"}, {"measurement": "MIC", "setting": "[2]", "result": "> 32", "unit": "µM"}]}
{"smiles": "O=C(N[C@@H]1COc2nc([N+](=O)[O-])cn2C1)OCc1ccc(-c2ccc(OC(F)(F)F)cc2)cc1", "values": [{"measurement": "MIC", "setting": "[1]", "result": 0.11, "unit": "µM"}, {"measurement": "MIC", "setting": "[2]", "result": 5, "unit": "µM"}]}
{"smiles": "O=C(O[C@@H]1COc2nc([N+](=O)[O-])cn2C1)N1CCC(Oc2ccc(C(F)(F)F)nc2)CC1", "values": [{"measurement": "MIC", "setting": "[1]", "result": 0.14, "unit": "µM"}, {"measurement": "MIC", "setting": "[2]", "result": 27, "unit": "µM"}]}
{"smiles": "O=C(NCc1ccc(-c2ccc(F)cc2)cc1)N[C@@H]1COc2nc([N+](=O)[O-])cn2C1", "values": [{"measurement": "MIC", "setting": "[1]", "result": 0.11, "unit": "µM"}, {"measurement": "MIC", "setting": "[2]", "result": 26, "unit": "µM"}]}
{"smiles": "O=C(Nc1cccc(-c2ccc(F)nc2)c1)O[C@@H]1COc2nc([N+](=O)[O-])cn2C1", "values": [{"measurement": "MIC", "setting": "[1]", "result": 0.24, "unit": "µM"}, {"measurement": "MIC", "setting": "[2]", "result": 5.8, "unit": "µM"}]}
{"smiles": "O=C(NCc1ccc(OC(F)(F)F)cc1)N[C@@H]1COc2nc([N+](=O)[O-])cn2C1", "values": [{"measurement": "MIC", "setting": "[1]", "result": 0.27, "unit": "µM"}, {"measurement": "MIC", "setting": "[2]", "result": 4.1, "unit": "µM"}]}
{"smiles": "O=C(Nc1cccc(-c2ccc(C(F)(F)F)nc2)c1)N[C@@H]1COc2nc([N+](=O)[O-])cn2C1", "values": [{"measurement": "MIC", "setting": "[1]", "result": 0.22, "unit": "µM"}, {"measurement": "MIC", "setting": "[2]", "result": 13, "unit": "µM"}]}
{"smiles": "O=C(CN[C@@H]1COc2nc([N+](=O)[O-])cn2C1)Nc1ccc(OC(F)(F)F)cc1", "values": [{"measurement": "MIC", "setting": "[1]", "result": 0.7, "unit": "µM"}, {"measurement": "MIC", "setting": "[2]", "result": 46, "unit": "µM"}]}
{"smiles": "O=C(COc1ccc(-c2ccc(C(F)(F)F)cc2)cc1)N[C@@H]1COc2nc([N+](=O)[O-])cn2C1", "values": [{"measurement": "MIC", "setting": "[1]", "result": 0.25, "unit": "µM"}, {"measurement": "MIC", "setting": "[2]", "result": "> 32", "unit": "µM"}]}
